Data from ChEMBL document CHEMBL4425110, “ICI 56,780 Optimization: Structure-Activity Relationship Studies of 7-(2-Phenoxyethoxy)-4(1H)-quinolones with Antimalarial Activity” (J Med Chem, 2016).
pEC50: −log10 of the molar value. The source made the active and inactive calls. No cut-off for these calls is given here.

What was measured:
[1] = system: J774; experiment: Cytotoxicity against mouse J774 cells; format: cell-based
[2] = system: Plasmodium berghei; experiment: Antimalarial activity against Plasmodium berghei; format: functional, organism-based
Summary of the method: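 In vitro liver-stage (exoerythrocytic) assay against P. berghei; the value is the EC50 (nM).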

[3] = system: Plasmodium falciparum; experiment: Antimalarial activity against Plasmodium falciparum W2; format: functional, organism-based
[4] = system: Plasmodium falciparum; experiment: Antimalarial activity against Plasmodium falciparum TM90-C2B; format: functional, organism-based
[5] = system: Plasmodium berghei; experiment: Antimalarial activity against Plasmodium berghei infected in mouse assessed as inhibition of parasitemia at 50 mg/kg, po administered as single dose measured on day 3 post drug exposure relative to untreated control; format: functional; conditions: 72 h
Summary of the method: (§1)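 Two infected mice per compound were each given a single oral dose of 50 mg/kg, suspended in PEG400, on day 1 post-exposure. Parasitemia was assessed on days 3 and 6 post-exposure.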

[6] = system: Plasmodium berghei; experiment: Antimalarial activity against Plasmodium berghei infected in mouse assessed as inhibition of parasitemia at 50 mg/kg, po administered as single dose measured on day 6 post drug exposure relative to untreated control; format: functional; conditions: 144 h; summary of the method: as §1
[7] = Liver blood index, ratio of EC50 for Plasmodium falciparum W2 to EC50 for Plasmodium berghei; format: functional
Summary of the method: (§2)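 Liver-stage EC50 measured in vitro against P. berghei. Liver blood index is the blood-stage EC50 divided by the P. berghei EC50, using either W2 or TM90-C2B as the blood-stage strain.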

[8] = Liver blood index, ratio of EC50 for Plasmodium falciparum TM90-C2B to EC50 for Plasmodium berghei; format: functional; summary of the method: as §2
[9] = system: Plasmodium falciparum; experiment: Resistance index, ratio of EC50 for Plasmodium falciparum TM90-C2B to EC50 for Plasmodium falciparum W2; format: functional
[10] = system: Plasmodium berghei; experiment: Antimalarial activity against GFP expressing Plasmodium berghei infected in mouse assessed as inhibition of parasitemia at 10 mg/kg, po administered on days 3, 4 and 5 and measured on day 6 post drug exposure by Giemsa staining based modified Thompson test; format: functional; conditions: 144 h
[11] = system: Plasmodium berghei; experiment: Antimalarial activity against GFP expressing Plasmodium berghei infected in mouse assessed as average time for mouse death at 10 mg/kg, po administered on days 3, 4 and 5 and measured on day 6 post drug exposure by Giemsa staining based modified Thompson test; format: functional
[12] = system: Plasmodium berghei; experiment: Antimalarial activity against GFP expressing Plasmodium berghei infected in mouse assessed as inhibition of parasitemia at 10 mg/kg, po administered on days 3, 4 and 5 and measured on day 13 post drug exposure by Giemsa staining based modified Thompson test; format: functional, organism-based
[13] = Solubility in pH 6.5 buffer by HPLC based UV spectroscopy; format: physicochemical

Structure (SMILES) | pEC50 [1] | pEC50 [2] | pEC50 [3] | pEC50 [4] | inhibition in vivo at 50 mg/kg [5] | inhibition in vivo at 50 mg/kg [6] | Ratio EC50 [7] | Ratio EC50 [8] | Ratio EC50 [9] | inhibition in vivo at 10 mg/kg [10] | Time [11] | Activity [12] | solubility [13]
COC(=O)c1c[nH]c2ccc(OCCCc3ccccc3)cc2c1=O | 4.77 | 7.95 | 7.84 | 5.44 | 76.9% | < 1% | 1.3 | 331 | 255 |  |  |  | 
COC(=O)c1c[nH]c2cc(OCCc3ccccc3)ccc2c1=O | 4.76 |  | 6.86 | 5.11 | 60% | < 1% |  |  | 55.7 |  |  |  | 
COC(=O)c1c[nH]c2ccc(OCCc3ccccc3)cc2c1=O | 5.66 | 8.16 | 7.61 | 5.52 | 7.69% | < 1% | 3.53 | 438 | 124 |  |  |  | 
COC(=O)c1c[nH]c2cc(OCCCc3ccccc3)ccc2c1=O | 5.83 | 8.28 | 9.15 | < 6.11 | 69.2% | 47.1% | 0.14 |  | >1100 |  |  |  | 
CCc1cc2c(=O)c(C(=O)OC)c[nH]c2cc1OCCOc1ccccc1 | < 4.70 | 9.13 | 9.34 | 7.19 |  |  | 0.626 | 88.6 | 142 |  |  |  | 
COC(=O)c1c[nH]c2ccccc2c1=O | < 4.70 | 8.44 | 6.70 | 5.18 |  |  | 54.8 | 1810 | 33 |  |  |  | 
CCCCc1cc2c(=O)c(Cl)c(C)[nH]c2cc1OCCOc1ccccc1 | < 5.00 | 7.95 | 8.16 | 7.17 |  |  | 0.616 | 6.03 | 9.79 |  |  |  | 
COC(=O)c1c[nH]c2cc(OCCOc3ccccc3)ccc2c1=O | < 4.70 | 9.54 | 8.55 | 7.13 |  |  | 9.79 | 257 | 26.3 |  |  |  | 
CCCCc1cc2c(=O)c(C(=O)OC)c[nH]c2cc1OCCOc1ccccc1 | < 4.70 | 10.28 | 10.41 | 8.10 | 76.9% | 49% | 0.75 | 152 | 202 | < 1% | 13 days |  | 
COC(=O)c1c[nH]c2cc(OCCOc3ccccc3)c(Cl)cc2c1=O | < 4.70 | 10.20 | 8.00 | 6.21 | < 1% | < 1% | 158 | 9790 | 62.1 |  |  |  | 
COC(=O)c1c[nH]c2cc(OCCOc3ccccc3)c(C)cc2c1=O | < 4.70 | 6.82 | 8.70 | 6.30 |  |  | 0.013 | 3.28 | 248 |  |  |  | 
CCCCc1cc2c(=O)c(I)c(C)[nH]c2cc1OCCOc1ccccc1 |  |  | 9.06 | 8.23 | 53.9% | 19.6% |  |  | 6.77 |  |  |  | 
CCCCc1cc2c(=O)c(C(=O)OCC)c[nH]c2cc1OCCOc1ccccc1 | < 4.70 | 11.15 | 9.84 | 7.00 |  |  | 19.6 | 14300 | 699 |  |  |  | 
CCCCc1cc2c(=O)c(Br)c(C)[nH]c2cc1OCCOc1ccccc1 | < 5.00 | 8.67 | 8.59 | 7.91 | 100% | 49.5% | 1.23 | 5.75 | 4.69 | 61% | 13 days | inactive | 
CCCCc1cc2c(=O)c(CC)c[nH]c2cc1OCCOc1ccccc1 | 6.44 | 8.58 | 9.36 | 8.72 | 69.2% | 17.7% | 0.166 | 0.725 | 4.36 |  |  |  | 
CCCCc1cc2c(=O)c(C(=O)N(C)C)c[nH]c2cc1OCCOc1ccccc1 | 4.82 | 6.91 | 7.25 | < 5.21 |  |  | 0.46 | > 27.7 | >108 |  |  |  | 
CCCCc1cc2c(=O)c(I)c[nH]c2cc1OCCOc1ccccc1 | < 5.00 | 8.59 | 8.91 | 8.22 |  |  | 0.482 | 2.37 | 4.91 |  |  |  | 
O=C1C(O)=C([C@H]2CC[C@H](c3ccc(Cl)cc3)CC2)C(=O)c2ccccc21 [ATOVAQUONE] |  |  |  |  |  |  |  |  |  |  | 30 days |  | 
COC(=O)c1c[nH]c2cc(OCCOc3ccccc3)c(OC)cc2c1=O | < 4.70 | 7.76 | 8.16 | 7.95 |  |  | 0.396 | 0.634 | 1.6 |  |  |  | 
COC(=O)c1c[nH]c2cc(Oc3ccccc3)ccc2c1=O | 5.04 | 6.96 | 7.78 | 5.71 | 40% | 29.8% | 0.15 | 17.7 | 117 |  |  |  | 
CCCCc1cc2c(=O)c(C(=O)NC)c[nH]c2cc1OCCOc1ccccc1 | < 4.70 | 8.54 | 7.88 | 5.40 |  |  | 4.63 | 1390 | 299 |  |  |  | 
CCCCc1cc2c(=O)c(C(=O)NCCO)c[nH]c2cc1OCCOc1ccccc1 | < 4.70 | 7.89 | 6.60 | 5.23 | 40% | < 1% | 19.8 | 460 | 23.3 |  |  |  | > 20 µM
COC(=O)c1c[nH]c2ccc(Cl)cc2c1=O | < 4.70 | 7.33 | 6.21 | 4.09 |  |  | 13.2 | 1760 | 134 |  |  |  | 
CCCCc1cc2c(=O)cc[nH]c2cc1OCCOc1ccccc1 | < 4.70 | 8.24 | 6.48 | 6.37 |  |  | 56.4 | 73.9 | 1.31 |  |  |  | 
COC(=O)c1c[nH]c2ccc(OCc3ccccc3)cc2c1=O | 5.12 | 6.90 | 7.94 | 5.96 |  | < 1% | 0.091 | 8.66 |  |  |  |  | 
CCCCc1ccc2[nH]cc(C(=O)OC)c(=O)c2c1 | < 4.70 | 9.09 | 8.80 | 6.65 |  |  | 1.93 | 271 | 141 |  |  |  | 
